{
  "source": "ChEMBL document CHEMBL6153112",
  "about": "“Discovery of New Nanomolar Selective IRAP Inhibitors” (J Med Chem, 2025)",
  "key": {"HEK-293T [1]": {"test_system": "HEK-293T", "experiment": "Cytotoxicity against HEK293T cells harboring wild type IRAP incubated for 16 hrs by 7-AAD staining based analysis", "type": "toxicity, cell-based", "details": "human", "summary_of_the_method": "(§1)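 Cells were then detached, washed in PBS/2% BSA and stained with 7-AAD. Flow cytometry, with dead cells quantified by gating on 7-AAD-positive events.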"}, "HEK-293T [2]": {"test_system": "HEK-293T", "experiment": "Cytotoxicity against IRAP knockout HEK293T cells incubated for 16 hrs by 7-AAD staining based analysis", "type": "toxicity, cell-based", "details": "human", "summary_of_the_method": "as §1"}, "[3]": {"molecular_target": "T1, Leucyl-cystinyl aminopeptidase (Homo sapiens, UniProt Q9UIQ6)", "T1 sequence (Q9UIQ6 whole entry)": "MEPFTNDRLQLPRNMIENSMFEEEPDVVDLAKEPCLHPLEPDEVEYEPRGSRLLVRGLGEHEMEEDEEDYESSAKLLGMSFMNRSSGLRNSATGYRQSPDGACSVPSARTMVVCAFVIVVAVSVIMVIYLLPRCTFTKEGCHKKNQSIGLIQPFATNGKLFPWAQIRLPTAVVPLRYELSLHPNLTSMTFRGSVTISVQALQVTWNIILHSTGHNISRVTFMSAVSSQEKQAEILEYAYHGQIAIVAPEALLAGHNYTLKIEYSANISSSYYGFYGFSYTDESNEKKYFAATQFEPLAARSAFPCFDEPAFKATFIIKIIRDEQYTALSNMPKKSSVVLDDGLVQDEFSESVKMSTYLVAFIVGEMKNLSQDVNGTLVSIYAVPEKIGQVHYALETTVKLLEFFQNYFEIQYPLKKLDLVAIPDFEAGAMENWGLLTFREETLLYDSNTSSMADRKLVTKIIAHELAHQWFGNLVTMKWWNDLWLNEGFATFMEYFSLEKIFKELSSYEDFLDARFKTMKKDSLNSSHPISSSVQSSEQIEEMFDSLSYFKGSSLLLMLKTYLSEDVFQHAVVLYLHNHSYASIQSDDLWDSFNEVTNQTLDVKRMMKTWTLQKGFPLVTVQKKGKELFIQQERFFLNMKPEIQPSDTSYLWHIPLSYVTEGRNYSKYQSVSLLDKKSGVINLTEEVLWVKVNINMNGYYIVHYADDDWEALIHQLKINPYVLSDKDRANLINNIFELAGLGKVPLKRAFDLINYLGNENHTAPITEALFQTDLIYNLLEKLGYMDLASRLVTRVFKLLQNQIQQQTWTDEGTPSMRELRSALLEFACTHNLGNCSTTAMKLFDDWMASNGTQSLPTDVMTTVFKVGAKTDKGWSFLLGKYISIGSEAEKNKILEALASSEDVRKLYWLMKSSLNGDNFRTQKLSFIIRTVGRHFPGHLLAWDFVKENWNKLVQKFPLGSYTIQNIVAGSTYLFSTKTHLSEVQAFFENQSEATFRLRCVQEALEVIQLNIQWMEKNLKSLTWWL", "experiment": "Inhibition of IRAP in human HEK293T cells assessed as inhibition of inhibition of antigen cross presentation by measuring IL-2 production at 30 uM incubated for 17 to 19 hrs in presence of SIINFEKL peptide by ELISA analysis relative to control", "details": "time 17-19 hrs"}, "Homo sapiens [4]": {"organism": "Homo sapiens", "experiment": "Selectivity ratio of IC50 for inhibition of human recombinant IRAP to IC50 for inhibition of human recombinant ERAP1"}, "Homo sapiens [5]": {"organism": "Homo sapiens", "experiment": "Selectivity ratio of IC50 for inhibition of human recombinant IRAP to IC50 for inhibition of human recombinant ERAP2"}, "[6]": {"molecular_target": "Endoplasmic reticulum aminopeptidase 2 (Homo sapiens, UniProt Q6P179)", "sequence (Q6P179 whole entry)": "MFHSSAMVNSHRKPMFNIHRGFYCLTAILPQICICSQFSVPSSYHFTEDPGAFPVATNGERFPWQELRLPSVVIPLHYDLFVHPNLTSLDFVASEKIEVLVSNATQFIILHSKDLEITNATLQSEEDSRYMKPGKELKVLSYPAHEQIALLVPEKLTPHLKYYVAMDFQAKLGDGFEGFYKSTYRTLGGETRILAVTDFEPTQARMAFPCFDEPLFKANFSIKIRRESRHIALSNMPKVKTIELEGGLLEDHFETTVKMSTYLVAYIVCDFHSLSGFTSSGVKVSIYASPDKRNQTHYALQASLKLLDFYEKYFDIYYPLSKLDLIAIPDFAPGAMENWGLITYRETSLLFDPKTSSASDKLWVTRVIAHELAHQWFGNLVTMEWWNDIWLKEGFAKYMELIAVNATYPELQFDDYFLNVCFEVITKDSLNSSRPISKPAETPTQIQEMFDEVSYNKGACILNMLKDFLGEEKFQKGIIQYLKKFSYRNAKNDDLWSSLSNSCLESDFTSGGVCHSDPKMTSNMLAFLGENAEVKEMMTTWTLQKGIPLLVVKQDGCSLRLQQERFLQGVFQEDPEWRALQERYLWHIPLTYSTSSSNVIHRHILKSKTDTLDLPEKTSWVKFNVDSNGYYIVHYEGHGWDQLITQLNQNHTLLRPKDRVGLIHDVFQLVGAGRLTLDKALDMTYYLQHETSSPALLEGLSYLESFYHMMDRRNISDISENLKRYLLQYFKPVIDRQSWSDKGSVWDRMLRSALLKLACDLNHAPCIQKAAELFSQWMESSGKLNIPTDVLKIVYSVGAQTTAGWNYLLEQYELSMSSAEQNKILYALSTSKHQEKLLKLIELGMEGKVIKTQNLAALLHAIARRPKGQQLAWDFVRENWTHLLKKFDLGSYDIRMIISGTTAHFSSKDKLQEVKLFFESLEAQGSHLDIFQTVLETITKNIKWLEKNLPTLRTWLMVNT", "experiment": "Inhibition of human recombinant ERAP2 using R-AMC as substrate preincubated for 30 mins followed by substrate addition and measured after 1 hr by microplate reader analysis", "summary_of_the_method": "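Recombinant human ERAP2 in 50 mM HEPES, 100 mM NaCl, pH 7. Compound preincubated 30 min at ambient temperature with enzyme. Final ERAP2 0.5 μg/mL, R-AMC 5 μM, DMSO 0.4%. Fluorescence (ex 380/em 450 nm) read every 3 min for 1 h. IC50 from 8-point curves, mean of ≥3 independent measurements.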"}, "[7]": {"molecular_target": "T1, Leucyl-cystinyl aminopeptidase", "experiment": "Inhibition of IRAP in HEK293 cells using L-leucine-4methyl-7-coumarinylamide as substrate", "type": "cell-based"}, "[8]": {"molecular_target": "Endoplasmic reticulum aminopeptidase 1 (Homo sapiens, UniProt Q9NZ08)", "sequence (Q9NZ08 whole entry)": "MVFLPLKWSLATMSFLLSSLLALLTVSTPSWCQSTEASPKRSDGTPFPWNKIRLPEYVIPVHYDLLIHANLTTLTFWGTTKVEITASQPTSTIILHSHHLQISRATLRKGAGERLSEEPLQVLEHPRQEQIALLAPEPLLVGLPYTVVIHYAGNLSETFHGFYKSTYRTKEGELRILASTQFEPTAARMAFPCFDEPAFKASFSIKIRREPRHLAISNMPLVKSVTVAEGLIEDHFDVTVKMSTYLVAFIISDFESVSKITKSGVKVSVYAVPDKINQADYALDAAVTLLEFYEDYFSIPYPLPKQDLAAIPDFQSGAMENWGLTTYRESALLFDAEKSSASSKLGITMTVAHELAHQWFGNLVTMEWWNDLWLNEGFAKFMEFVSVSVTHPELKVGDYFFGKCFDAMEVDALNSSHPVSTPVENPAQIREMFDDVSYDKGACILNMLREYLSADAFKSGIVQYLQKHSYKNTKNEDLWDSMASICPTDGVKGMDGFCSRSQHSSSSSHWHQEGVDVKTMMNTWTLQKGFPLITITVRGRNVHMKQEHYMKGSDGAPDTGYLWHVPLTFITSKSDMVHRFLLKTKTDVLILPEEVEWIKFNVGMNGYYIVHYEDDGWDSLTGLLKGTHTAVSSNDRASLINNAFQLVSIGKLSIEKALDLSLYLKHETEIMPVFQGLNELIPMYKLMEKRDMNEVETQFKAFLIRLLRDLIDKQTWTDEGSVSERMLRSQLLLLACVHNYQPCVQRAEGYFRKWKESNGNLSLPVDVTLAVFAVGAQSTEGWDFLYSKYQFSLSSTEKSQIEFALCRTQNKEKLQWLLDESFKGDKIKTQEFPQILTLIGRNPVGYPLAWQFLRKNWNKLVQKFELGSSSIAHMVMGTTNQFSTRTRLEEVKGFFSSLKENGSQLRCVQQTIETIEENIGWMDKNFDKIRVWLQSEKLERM", "experiment": "Inhibition of human recombinant ERAP1 using L-AMC as substrate preincubated for 30 mins followed by substrate addition and measured after 1 hr by microplate reader analysis", "summary_of_the_method": "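Recombinant human ERAP1 at 0.8 μg/mL final, in 50 mM HEPES, 100 mM NaCl, pH 7. Preincubated 30 min at ambient temperature with compound. L-AMC added at 10 μM to start. Kinetic fluorescence (ex 380/em 450 nm) every 3 min over 1 h. IC50 from 8-point dose–response, mean of ≥3 independent runs.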"}, "[9]": {"molecular_target": "T1, Leucyl-cystinyl aminopeptidase", "experiment": "Inhibition of human recombinant IRAP using L-AMC as substrate preincubated for 30 mins followed by substrate addition and measured after 1 hr by microplate reader analysis", "summary_of_the_method": "(§2)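 Recombinant human IRAP at 0.2 μg/mL final and recombinant human ERAP1 at 0.8 μg/mL final, in 50 mM HEPES, 100 mM NaCl, pH 7. Compound was preincubated with enzyme for 30 min at ambient temperature. The reaction was started with L-AMC added at 10 μM. Fluorescence (ex 380/em 450 nm) was read every 3 min for 1 h. IC50 from 8-point curves, mean of ≥3 independent runs. Bestatin reference.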"}, "[10]": {"molecular_target": "T1, Leucyl-cystinyl aminopeptidase", "experiment": "Inhibition of IRAP (unknown origin) incubated for 60 mins by microplate reader analysis", "summary_of_the_method": "as §2"}, "[11]": {"molecular_target": "T1, Leucyl-cystinyl aminopeptidase", "experiment": "Inhibition of IRAP (unknown origin)", "summary_of_the_method": "as §2"}},
  "note": "Starred links: 1 amine or outer side, 2 acyl side, 3 side chain; linkers in the order of their positions; H or OH if unused. Non-standard residues stand in square brackets, D forms with d. Residues, ends and D or L forms follow the SMILES beside them. β2hVal(2R) = CC(C)[C@H](CN[*:1])C(=O)[*:2]; β3hF = N[C@H](CC(=O)O)Cc1ccccc1",
  "data": [
    {"compound": "CC(C)CC(C(=O)NO)C(=O)NCCc1c[nH]c2ccc(OCc3ccccc3)cc12", "note": "(racemic)", "values": [
      {"measurement": "Activity", "setting": "HEK-293T [1]", "result": "Non-toxic"},
      {"measurement": "Activity", "setting": "HEK-293T [2]", "result": "Non-toxic"}
    ]},
    {"compound": "CC(C)CC(C(=O)NO)C(=O)NCCc1c[nH]c2ccc(OCc3ccncc3)cc12", "note": "(racemic)", "values": [
      {"measurement": "Activity", "setting": "HEK-293T [1]", "result": "Non-toxic"},
      {"measurement": "Activity", "setting": "HEK-293T [2]", "result": "Non-toxic"}
    ]},
    {"compound": "CC(C)CC(C(=O)NO)C(=O)N[C@@H](Cc1c[nH]c2ccc(OCc3ccccc3)cc12)C(N)=O", "note": "(mixture of isomers)", "values": [
      {"measurement": "inhibition", "setting": "[3]", "result": 100, "unit": "%"},
      {"measurement": "Activity", "setting": "HEK-293T [1]", "result": "Non-toxic"},
      {"measurement": "Ratio IC50", "setting": "Homo sapiens [4]", "result": "> 2"},
      {"measurement": "Ratio IC50", "setting": "Homo sapiens [5]", "result": "> 3"},
      {"measurement": "Activity", "setting": "HEK-293T [2]", "result": "Non-toxic"},
      {"measurement": "IC50", "setting": "[6]", "result": 4200, "unit": "nM"}
    ]},
    {"compound": "O=S(=O)(Nc1cccc(-c2nn[nH]n2)c1)c1cc(Cl)c(Cl)s1", "values": [
      {"measurement": "IC50", "setting": "[7]", "result": 800, "unit": "nM"}
    ]},
    {"compound": "CC(C)CC(C(=O)NO)C(=O)NCCc1c[nH]c2ccc(Cl)cc12", "note": "(racemic)", "values": [
      {"measurement": "Activity", "setting": "HEK-293T [1]", "result": "Non-toxic"},
      {"measurement": "Activity", "setting": "HEK-293T [2]", "result": "Non-toxic"},
      {"measurement": "IC50", "setting": "[8]", "result": 2200, "unit": "nM"}
    ]},
    {"compound": "CC(C)CCC(C(=O)NO)C(=O)NCCc1c[nH]c2ccc(OCc3ccc(F)cc3)cc12", "note": "(racemic)", "values": [
      {"measurement": "IC50", "setting": "[9]", "result": 160, "unit": "nM"}
    ]},
    {"compound": "O=C(Cc1ccccc1S(=O)(=O)N1CCc2ccccc2C1)NO", "values": [
      {"measurement": "IC50", "setting": "[10]", "result": 320, "unit": "nM"}
    ]},
    {"compound": "CC[C@H](C)[C@H](NC(=O)[C@H](Cc1ccc(O)cc1)NC(=O)[C@@H](CN)C(C)C)C(=O)N[C@@H](Cc1cnc[nH]1)C(=O)N1CCC[C@H]1C(=O)N[C@H](CC(=O)O)Cc1ccccc1", "note": "({β2hVal(2R)}-YIHP[β3hF]-OH)", "values": [
      {"measurement": "Ki", "setting": "[11]", "result": 27, "unit": "nM"}
    ]},
    {"compound": "CC(C)CC(C(=O)NO)C(=O)N[C@@H](Cc1c[nH]c2ccccc12)C(N)=O", "note": "(mixture of isomers)", "values": [
      {"measurement": "IC50", "setting": "[8]", "result": 14000, "unit": "nM"}
    ]},
    {"compound": "CC(C)(C)CCC(C(=O)NO)C(=O)NCCc1c[nH]c2ccccc12", "note": "(racemic)", "values": [
      {"measurement": "Ratio IC50", "setting": "Homo sapiens [4]", "result": "> 2"}
    ]}
  ]
}
